Consider 14 compounds from ChEMBL document CHEMBL1155413, “Synthesis and evaluation of a library of 2,5-bisdiamino-benzoquinone derivatives as probes to modulate protein-protein interactions in prions” (Bioorg Med Chem Lett, 2010).

Holding throughout (format): cell-based
Data set [1] is described as follows: Cytotoxicity against mouse ScGT1 cells at 1 uM after 5 days by calcein-AM staining. Conditions: scgt1, 120 h. Put shortly: (§1)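 ScGT1 cells in DMEM + 10% FBS, plated at 25000 cells per well. Compounds dissolved in 100% DMSO and diluted in PBS, then added at 1 nM–10 μM for 5 days at 37 °C, 5% CO₂. Viability read by Calcein-AM fluorescence on a plate reader as percent viable cells vs untreated control; LC₅₀ taken as the 50% lethal concentration.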

A further data set has as its system ScGT1. The data set is described as follows: Antiprion activity against scrapie prion protein replication in mouse ScGT1 cells assessed as inhibition of formation of PrPSc from PrPc after 5 days by western-blot analysis. Details: concentration or dose not given beside the values. Conditions: dose or concentration not given here. The method, boiled down:
(§2)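 ScGT1 cells in DMEM + 10% FBS, split 1:10 into Petri dishes and grown 2 days at 37 °C, 5% CO₂. Compounds added at non-toxic concentrations from 0.1 nM upward and left 5 days. Proteins then extracted, quantified, digested with proteinase K and Western-blotted. Densitometry of PK-resistant PrP gives percent remaining vs untreated cells; EC₅₀ taken as the concentration for half-maximal inhibition.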

The nature of data set [2]: Antiprion activity against scrapie prion protein replication in mouse ScGT1 cells assessed as inhibition of formation of PrPSc from PrPc […] after 5 days by western-blot analysis. Conditions: ScGT1, 120 h. Put shortly: as §2
Data set [3] in a line: Cytotoxicity against mouse ScGT1 cells at after 5 days by calcein-AM staining. Conditions: read-out: LC50. The method, boiled down: as §1

The term inhibition denotes the percentage by which the read-out fell short of the control. As usually defined, the EC50 is the midpoint of the concentration-response curve.

The structures appear in SMILES notation.

For `COC(=O)[C@H](C)NC1=C(Cl)C(=O)C(N[C@@H](C)C(=O)OC)=C(Cl)C1=O`, the Activity in data set [1] is given as 71.6%. Also, the inhibition in the data set on ScGT1 is 0.36%.
On to `COC(=O)[C@H](C)NC1=C(Cl)C(=O)C(N[C@@H](CCCCNC(=O)OC(C)(C)C)C(=O)OC)=C(Cl)C1=O`, for which the Activity in data set [1] is recorded as 40.7%.
As for `COC(=O)[C@H](C)NC1=C(Br)C(=O)C(N[C@@H](Cc2c[nH]c3ccccc23)C(=O)OC)=C(Br)C1=O`, the Activity in data set [1] is listed as 65.9%. Moreover, the inhibition in the data set on ScGT1 came to 0.43%.
Take `COC(=O)[C@H](C)NC1=C(Br)C(=O)C(N[C@@H](CCCCNC(=O)OC(C)(C)C)C(=O)OC)=C(Br)C1=O`: the Activity in data set [1] is reported as 52.3%.
With `COC(=O)[C@H](C)NC1=C(Br)C(=O)C(N[C@@H](CCCNC(=N)N[N+](=O)[O-])C(=O)OC)=C(Br)C1=O`, in data set [1], the Activity is listed as 74.1%. In addition, the inhibition in the data set with ScGT1 came to 0.31%.
With `COC(=O)[C@H](C)NC1=C(Br)C(=O)C(N[C@@H](Cc2ccccc2)C(=O)OC)=C(Br)C1=O`, the Activity in data set [1] was 80.2%. The inhibition in the data set with ScGT1 is 18.1%. Moreover, the concentration giving a half-maximal response (EC50) in data set [2] amounted to 3600 nM.
Turning to `CC[C@H](C)[C@@H](NC1=C(Br)C(=O)C(N[C@@H](C)C(=O)OC)=C(Br)C1=O)C(=O)OC`, the Activity in data set [1] is given as 91.3%. Also, the inhibition in the data set on ScGT1 stood at 28.1%.
The like results for `CC[C@H](C)[C@@H](NC1=C(Cl)C(=O)C(N[C@@H](C)C(=O)OC)=C(Cl)C1=O)C(=O)OC` were, in that order, 88.2% and 6.6%.
In the case of `COC(=O)[C@H](C)NC1=C(Cl)C(=O)C(N[C@@H](Cc2ccccc2)C(=O)OC)=C(Cl)C1=O`, in data set [1], the Activity is recorded as 68.4%. In addition, in the data set with ScGT1, the inhibition worked out at 73.2%. The EC50 in data set [2] came to 870 nM. In addition, the CC50 at 120 h in data set [3] was 2400 nM.
Consider `COC(=O)[C@H](C)NC1=C(Cl)C(=O)C(N[C@@H](CCSC)C(=O)OC)=C(Cl)C1=O`, for which the Activity in data set [1] is 95.5%. For the same compound, the inhibition in the data set on ScGT1 came to 4.8%.
`COC(=O)[C@H](C)NC1=C(Cl)C(=O)C(N[C@@H](Cc2c[nH]c3ccccc23)C(=O)OC)=C(Cl)C1=O`: the Activity in data set [1] is on record as 96%. Besides, the inhibition with ScGT1 was determined as 0.25%. Further, the EC50 in data set [2] was 7700 nM.
As to `COC(=O)[C@H](C)NC1=C(Br)C(=O)C(N[C@@H](C)C(=O)OC)=C(Br)C1=O`, in data set [1], the Activity was 91.2%. The inhibition in the data set on ScGT1 was 0.29%.
`COC(=O)[C@H](C)NC1=C(Cl)C(=O)C(N[C@@H](CCCNC(=N)N[N+](=O)[O-])C(=O)OC)=C(Cl)C1=O`: the Activity in data set [1] was 81.4%. For the same compound, the inhibition with ScGT1 was determined as 0.23%.
Regarding `COC(=O)[C@H](C)NC1=C(Br)C(=O)C(N[C@@H](CCSC)C(=O)OC)=C(Br)C1=O`, the Activity in data set [1] is on record as 96.1%. In addition, the inhibition in the data set with ScGT1 came to 11.4%.
